Screens: PubChem, Broad Institute
ARNT-TACC3 inh – disruptors of human ARNT/TACC3 interaction; inhibition, % at 9.99 µM; AlphaScreen His-ARNT PAS-B/GST-TACC3 binding, luminescence; TACC3 fragment carries E629A point mutation; Q9Y6A5; AID 623870; 390,000 compounds, 0.66% hits;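 active means mean inhibition of replicates at least 50% and at least half of replicates each reaching 50%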;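 further: 0% = complete ARNT plus TACC3 wells and 100% = ARNT alone without TACC3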
CAL PDZ FP-1 – CAL PDZ (human) peptide binding inhibition. Q9HD26. purified CAL PDZ, TMR-peptide fluorescence polarization, 1 h. 300,000 compounds, 0.92% hits. AID 602252. inhibition, % at 24.9 µM;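 active means mean inhibition of at least 30% with at least half of replicates also reaching 30%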;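 further: 0% = DMSO neutral control and 100% = excess unlabeled competitor peptide PRC23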
Rce1 inh – yeast Ras-converting enzyme inhibition | yeast membranes, quenched prenylated peptide cleavage fluorescence | calls only | Q03530 | 290,000 compounds, 0.27% hits;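 active means fall in fluorescence gain of 50% or more versus controls, with final raw signal at or below 3038400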;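 further: plate controls were neutral control wells for no effect and wells lacking membranes for full effect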
Target sequence (Q03530 whole entry, looked up): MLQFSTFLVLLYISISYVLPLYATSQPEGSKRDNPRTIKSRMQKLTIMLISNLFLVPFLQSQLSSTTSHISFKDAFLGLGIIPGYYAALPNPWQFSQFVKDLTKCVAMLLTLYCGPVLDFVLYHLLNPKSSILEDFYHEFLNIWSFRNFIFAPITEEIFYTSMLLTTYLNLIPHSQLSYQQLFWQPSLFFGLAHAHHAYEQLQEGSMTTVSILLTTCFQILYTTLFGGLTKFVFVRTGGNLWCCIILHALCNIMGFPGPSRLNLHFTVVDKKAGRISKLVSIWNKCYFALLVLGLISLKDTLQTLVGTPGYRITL
CAL PDZ FP-2 – human CAL PDZ-peptide interaction inhibition. Q9HD26. purified CAL PDZ, TMR-peptide fluorescence polarization, 1 h. inhibition, % at 20 µM. 330,000 compounds, 0.02% hits;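 active means highest replicate inhibition of at least 40%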;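 further: plate controls were DMSO neutral control wells for no effect and unlabeled competitor peptide control wells for full effect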
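Material: tagged CAL PDZ protein CerCALP, purified; buffer or medium: sodium phosphate/NaCl buffer pH 7.4 with TCEP, IgG, Thesit; also added: fluorescent TMR peptide probe; schedule: 1 h incubation at room temperature before polarization reading; technique: fluorescence polarization from S- and P-plane intensities, G-factor corrected; control set: unlabelled peptide and DMSO controls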
AI-2 QS mod – Vibrio harveyi AI-2 quorum sensing modulation | Vibrio harveyi JMH597 AI-2 luminescence/OD600 ratio, 9 h; hits give low values; strain lacks LuxN and CqsS sensors; 0 = neutral-control median | activity change, % at 7.5 µM | 300,000 compounds, 0.4% hits; in the data active means activity change below about -75%, passing the limit was not always enough;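 further: luminescence divided by OD600 gain over 9 h not by final OD600 alone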
ARNT Alpha ctr – counter-screen for ARNT/TACC3 inhibitors: AlphaScreen artifacts | AC50, µM (highest dose often 68 µM), for inactives: top-dose activity change, negative = signal decrease | His-ARNT PASB-GST AlphaScreen artifact counter-screen, luminescence | 1,200 compounds, 50% hits | AID 651705 | shares compounds with ARNT-TACC3 inh;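 active means every separate test run was called active for a drop in luminescence, with AC50 within twice the top valid dose, actives reach about 71 µM in these data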
* hit, by the source's call; i = inactive; / = not tested or not shown; [ ] = remark or other dose. This is a sample that favours compounds with a hit; in the whole collection about 1.7% have one here.

SMILES	ARNT-TACC3 inh	CAL PDZ FP-1	Rce1 inh	CAL PDZ FP-2	AI-2 QS mod	ARNT Alpha ctr
O=C(COC(=O)c1ccc(O)cc1O)Nc1nnc(-c2ccccc2)o1	60*	-4	i	-4	25	47µM*
O=C(NCc1ccccn1)c1c(-c2ccccc2)sc2ccccc12	59*	-5	/	0	/	-17%
O=C(O)CCNc1cc(N2CCN(C(=O)c3ccco3)CC2)c2noc3c2c1C(=O)c1ccccc1-3	53*	-18	i	-3	-22	19µM*
FC(F)(F)c1cnc(-c2cnc(-c3ccccn3)nc2)c(Cl)c1	55*	-3	i	-1	18	-16%
COc1cccc(C(=O)Oc2ccc(/C=N/Nc3ccc(C(=O)O)cc3)cc2OC)c1	12	-3	i	3	41	/
O=C(C[C@H]1C=C[C@H](NS(=O)(=O)c2ccc(F)cc2)[C@H](CO)O1)N1CCN(c2ccccc2)CC1	52*	/	/	/	/	0%[38 µM]
N#C/C(=C/c1cn[nH]c1-c1cccc(Br)c1)C(=O)O	-4	1	i	-1	14	/
O=C(Nc1ccc(Br)cn1)c1ccc2ccccc2c1	-5	4	i	-1	15	/
CC1(OC(=O)CCc2ccccc2)C(=O)C=C2C=C(c3ccc(C#N)cc3)N(Cc3ccccc3)C=C2C1=O (centres undefined)	-27	3	i	1	13	/
COc1ccc(C(c2nnnn2C2CCCC2)N2CCc3ccccc3C2)cc1OC (centres undefined)	58*	-2	i	1	18	-25%
O=C(N[C@H]1CC[C@@H](CCn2cc(-c3ccccn3)nn2)O[C@H]1CO)c1ccccc1	81*	/	/	/	/	33µM*
CN1CCN(/N=C/c2nc(-c3ccccc3Cl)n3ccccc23)CC1	35*	-6	i	-2	-13	-22%
CC1(NC(=O)Nc2ccccc2)CCS(=O)(=O)C1 (centres undefined)	/	/	i	/	-5	/
COc1ccc(C(=O)NNC(=O)Cc2coc3cc(OC)ccc23)cc1	57*	0	/	-2	/	-7%
O=C(N[C@H]1CC[C@H](CCn2cc(-c3ccccn3)nn2)O[C@@H]1CO)c1ccc(F)cc1	59*	/	/	/	/	59µM*
Cc1ccc(S(=O)(=O)N2CCOCC2)cc1C(=O)Nc1nc(-c2cccnc2)cs1	4	1	i	-2	16	/
COc1ccc(NC(=O)Nc2ccc3c(c2)CC(=O)N([C@@H](C)CO)C[C@@H](C)[C@H](CN(C)Cc2ccc(Oc4ccccc4)cc2)O3)cc1	58*	/	/	/	/	20µM*
CC(=O)N1CCc2[nH]c3ccc(C)cc3c2C1	36*	-3	/	0	/	-1%
Cc1ccoc1C(=O)NCCCNC(=O)c1occc1C	56*	-3	i	-4	22	-7%
Cn1c(SCC(=O)c2ccc(F)cc2)nnc1-c1ccccc1N	2	-4	i	-1	-56	/
Cc1cc(N2CCCCC2)nc(N2CCOCC2)n1	-1	0	i	/	7	/
O=C(CSc1nc(-c2cccs2)cc(C(F)(F)F)n1)Nc1cc(OCC(F)(F)C(F)F)cc([N+](=O)[O-])c1	-1	-4	i	-1	37	/
COCC(=O)N1[C@H](CO)[C@@H](c2ccc(-c3cccnc3)cc2)[C@@H]1C#N	-4	/	/	/	/	/
C/C(CC(=O)Nc1ccc(F)cc1)=N\NC(=O)c1ccccn1	22*	-4	i	-2	14	-7%
CNc1nc(-c2ccccn2)nnc1-c1ccccc1	64*	0	i	-2	12	3µM*
CO[C@H](CN(C)S(=O)(=O)c1ccc(Cl)cc1)[C@H](C)CN(Cc1ccccc1Cl)[C@@H](C)CO	-3	/	/	/	/	/
COc1cccc(NC(=O)CN2C(=O)NC3(CCCC3)C2=O)c1	7	-3	i	1	17	/
O=S(=O)(N[C@@H]1CC[C@@H](CCn2cc(-c3ccccn3)nn2)O[C@@H]1CO)c1cccc(F)c1	94*	/	/	/	/	47µM*
CC(=O)c1cccc(NC(=O)CSc2ccc(-c3ccccn3)nn2)c1	55*	-3	i	-1	5	15µM*
C[C@H]1CN([C@@H](C)CO)C(=O)c2cc(C#Cc3ccccn3)cnc2O[C@H]1CN(C)Cc1ccncc1	1	/	/	/	/	/
